These results are taken from ChEMBL document CHEMBL1141140, “Antifungal agents. 11. N-substituted derivatives of 1-[(aryl)(4-aryl-1H-pyrrol-3-yl)methyl]-1H-imidazole: synthesis, anti-Candida activity, and QSAR studies” (2005).

The test system of test [1] is Candida albicans. Put plainly: In vitro concentration causing 90% inhibition of Candida albicans with percentage of resistant strains %R = 33.33 (MIC > 64 ug/mL) at a range of 0.062-2 ug/mL. The format is functional.
The subject of test [2] is Candida albicans. The test is described as follows: In vitro concentration causing 50% inhibition of Candida albicans with percentage of resistant strains %R = 33.33 (MIC > 64 ug/mL) at a range of 0.062-2 ug/mL. The format is functional.
For test [3], the system named is Candida albicans. Put plainly: microbe, parasite or virus in culture.
In test [4] the test system is Candida albicans. The test is described as follows: Ratio of the in vitro minimal inhibitory to that of bifonazole against Candida albicans (MIC(compound)/MIC(bifonazole)). The format is functional. Put shortly:
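Broth microdilution per NCCLS M27-A2 against 12 Candida albicans strains (AIDS oropharyngeal, HIV vulvovaginitis isolates, ATCC 24433 and 20891, lab strains 3153 and CA2). Inoculum ~10^4 cells/mL in RPMI 1640, pH 7.0; DMSO stocks 6.4 mg/mL, twofold dilutions 0.016–64 μg/mL; read at 24 h, 28 °C, no visible growth. Mean MIC over strains converted to μmol/mL, divided by bifonazole MIC.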

Test [5] concerns Candida albicans. The test is described as follows: In vitro concentration causing 90% inhibition of Candida albicans with percentage of resistant strains %R = 45.45 (MIC > 64 ug/mL) at a range of 0.125-0.5 ug/mL. The format is functional.
For test [6], the system named is Candida albicans. The test is described as follows: In vitro minimal inhibitory concentration against Candida albicans with percentage of resistant strains %R = 45.45 (MIC > 64 ug/mL) at a range of 0.125-0.5 ug/mL. The format is functional.
For test [7], the system named is Candida albicans. The test is described as follows: In vitro concentration causing 50% inhibition of Candida albicans with percentage of resistant strains %R = 45.45 (MIC > 64 ug/mL) at a range of 0.125-0.5 ug/mL. The format is functional.
The subject of test [8] is Candida albicans. Put plainly: In vitro minimal inhibitory concentration against Candida albicans with percentage of resistant strains %R = 25 (MIC > 64 ug/mL) at a range of 0.062-0.25 ug/mL. The format is functional.
Test [9] relates to Candida albicans. Put plainly: In vitro concentration causing 50% inhibition of Candida albicans with percentage of resistant strains %R = 25 (MIC > 64 ug/mL) at a range of 0.062-0.25 ug/mL. The format is functional.
In test [10] the test system is Candida albicans. Put plainly: In vitro concentration causing 90% inhibition of Candida albicans with percentage of resistant strains %R = 25 (MIC > 64 ug/mL) at a range of 0.062-0.25 ug/mL. The format is functional.
Test [11] concerns Candida albicans. Put plainly: In vitro concentration causing 90% inhibition of Candida albicans with percentage of resistant strains %R = 10 (MIC > 64 ug/mL) at a range of 0.5-8 ug/mL. The format is functional.
For test [12], the system named is Candida albicans. The test is described as follows: In vitro minimal inhibitory concentration against Candida albicans with percentage of resistant strains %R = 10 (MIC > 64 ug/mL) at a range of 0.5-8 ug/mL. The format is functional.
Test [13] deals with Candida albicans. Put plainly: In vitro concentration causing 50% inhibition of Candida albicans with percentage of resistant strains %R = 10 (MIC > 64 ug/mL) at a range of 0.5-8 ug/mL. The format is functional.
Test [14] concerns Candida albicans. Put plainly: Ratio of the in vitro minimal inhibitory concentrations to that of bifonazole against Candida albicans (MIC(compound)/MIC(bifonazole)). The format is functional.

Values after ≈ are worked out from the molar mass of the structure shown.

In the case of `Clc1ccc(COC(Cn2ccnc2)c2ccc(Cl)cc2Cl)c(Cl)c1` (stereo not given) [MICONAZOLE], in [1], the MIC90 (commonly the lowest concentration that inhibits either 90% of growth or 90% of the strains tested, depending on the study) was found to be 1 µg/mL (≈ 2.4 µM). Moreover, the MIC50 – broadly, an inhibitory concentration at the 50% level, which refers to growth in some studies and to a panel of isolates in others – in test [2] was 0.062 µg/mL (≈ 0.149 µM). Also, the MIC in test [3] turned out to be 0.65 µg/mL (≈ 1.56 µM). Also, the Ratio in test [4] was 0.14.
`OC(Cn1cncn1)(Cn1cncn1)c1ccc(F)cc1F` [FLUCONAZOLE] displayed an MIC90 in test [5] of 0.5 µg/mL (≈ 1.63 µM). This molecule also had an MIC in test [6] of 0.24 µg/mL (≈ 0.784 µM). Moreover, in test [7], the MIC50 amounted to 0.25 µg/mL (≈ 0.816 µM). Further, the Ratio in [4] turned out to be 0.069.
For the molecule `CCC(C)n1ncn(-c2ccc(N3CCN(c4ccc(OC[C@H]5CO[C@](Cn6cncn6)(c6ccc(Cl)cc6Cl)O5)cc4)CC3)cc2)c1=O` (stereo not given in full) [ITRACONAZOLE], the MIC in test [8] was determined as 0.096 µg/mL (≈ 0.136 µM). In addition, in test [9], the MIC50 was 0.062 µg/mL (≈ 0.0879 µM). The molecule further registered an MIC90 in test [10] of 0.125 µg/mL (≈ 0.177 µM).
With `c1ccc(-c2ccc(C(c3ccccc3)n3ccnc3)cc2)cc1` (stereo not given) [BIFONAZOLE], the MIC90 in test [11] was determined as 8 µg/mL (≈ 25.8 µM). This molecule also displayed an MIC in test [12] of 3.5 µg/mL (≈ 11.3 µM). In addition, the MIC50 in [13] is 2 µg/mL (≈ 6.44 µM). Also, the Ratio in test [14] amounted to 1.
